According to ChEMBL document CHEMBL2380254, “Optimization of tocotrienols as antiproliferative and antimigratory leads” (Eur J Med Chem, 2013):

Tests used:
RXF 393 = test: Growth inhibition of human RXF393 cells assessed as cell growth at 10 uM after 48 hrs by sulforhodamine B assay; type: functional; settings: RXF 393, 48 h, read-out: Activity
How it was run: (§1)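 Single-dose NCI-60 screen: adherent cells in RPMI 1640 with 5% FBS were exposed to 10 µM for 48 h at 37 °C after a 24 h preincubation. They were fixed in situ with cold TCA (10% final), stained with 0.4% SRB in 1% acetic acid, solubilized in 10 mM Tris base, and read at 515 nm. Percent growth was taken relative to time-zero and control plates.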

COLO 205 = test: Growth inhibition of human COLO205 cells after 48 hrs by sulforhodamine B assay; type: functional; settings: COLO 205, 48 h
How it was run: (§2)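 NCI-60 screen: cells in RPMI 1640 with 5% FBS and 2 mM glutamine, 5000–40,000 cells/well, preincubated 24 h. Five concentrations (10-fold dilutions; 100 to 0.001 µM) applied for 48 h at 37 °C. TCA fixation, SRB stain, absorbance at 515 nm. Time-zero plates included; GI50 where 100×(T−T0)/(C−T0)=50.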

MDA-MB-231 = test: Growth inhibition of human MDA-MB-231 cells assessed as cell growth at 10 uM after 48 hrs by sulforhodamine B assay; type: functional; settings: MDA-MB-231, 48 h, read-out: Activity; how it was run: as §1
[1] = Growth inhibition of human NCI-ADR-RES cells after 48 hrs by sulforhodamine B assay; type: functional
How it was run: (§3)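 NCI-60 panel cells grown in RPMI 1640 with 5% FBS and 2 mM L-glutamine, seeded at 5000–40,000 cells/well and preincubated 24 h. Five 10-fold dilutions (0.001–100 µM) from DMSO stocks were added for 48 h at 37 °C. Adherent cells were fixed with cold TCA (10% final) for 60 min at 4 °C, stained with 0.4% SRB, and read at 515 nm. GI50 was set where 100×(T−T0)/(C−T0)=50.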

OVCAR-4 = test: Growth inhibition of human OVCAR4 cells assessed as cell growth at 10 uM after 48 hrs by sulforhodamine B assay; type: functional; settings: OVCAR-4, 48 h, read-out: Activity; how it was run: as §1
[2] = Antiproliferative activity against mouse +SA cells by MTT assay; type: functional, cell-based; settings: +SA cell
How it was run: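 Mouse +SA mammary epithelial cells in serum-free DMEM/F12 with BSA, transferrin, insulin and EGF. Compounds from DMSO stock conjugated to BSA (overnight, 37 °C); 0–40 µM, final DMSO <0.1%. MTT 0.42 mg/mL for 4 h at 37 °C, isopropanol solubilization, OD 570 nm. Cell number from a standard curve; IC50 by non-linear regression.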

HOP-92 = test: Growth inhibition of human HOP92 cells after 48 hrs by sulforhodamine B assay; type: functional; settings: HOP-92, 48 h; how it was run: as §2
OVCAR-8 = test: Growth inhibition of human OVCAR8 cells assessed as cell growth at 10 uM after 48 hrs by sulforhodamine B assay; type: functional; settings: OVCAR-8, 48 h, read-out: Activity; how it was run: as §1
HCT-116 [3] = test: Growth inhibition of human HCT116 cells assessed as cell growth at 10 uM after 48 hrs by sulforhodamine B assay; type: functional; settings: HCT-116, 48 h, read-out: Activity
How it was run: (§4)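 NCI-60 single-dose screen at 10 µM: cells in RPMI 1640 with 5% FBS, preincubated 24 h, then exposed 48 h at 37 °C. TCA fixation (16% final for suspension cells), SRB staining, absorbance 515 nm. Percent growth relative to time-zero and untreated control plates; negative values indicate cell kill.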

SF-295 = test: Growth inhibition of human SF295 cells after 48 hrs by sulforhodamine B assay; type: functional; settings: SF-295, 48 h; how it was run: as §3
HT-29 = test: Growth inhibition of human HT-29 cells after 48 hrs by sulforhodamine B assay; type: functional; settings: HT-29, 48 h; how it was run: as §2
[4] = Growth inhibition of human Hs 578T cells after 48 hrs by sulforhodamine B assay; type: functional; how it was run: as §2
DU-145 = test: Growth inhibition of human DU145 cells assessed as cell growth at 10 uM after 48 hrs by sulforhodamine B assay; type: functional; settings: DU-145, 48 h, read-out: Activity; how it was run: as §4
T47D = test: Growth inhibition of human T47D cells assessed as cell growth at 10 uM after 48 hrs by sulforhodamine B assay; type: functional; settings: read-out: Activity
How it was run: (§5)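 Single-dose NCI-60 test at 10 µM. Cells were grown in RPMI 1640 with 5% FBS and 2 mM L-glutamine, preincubated 24 h, with T0 plates TCA-fixed. Exposure was 48 h at 37 °C, 5% CO2. Cells were fixed with cold TCA (final 10%, 4 °C, 60 min), stained with SRB and read at 515 nm. Percent growth was taken relative to T0 and untreated control; negative values denote cell kill.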

U-251 = test: Growth inhibition of human U251 cells assessed as cell growth at 10 uM after 48 hrs by sulforhodamine B assay; type: functional; settings: U-251, 48 h, read-out: Activity; how it was run: as §5
HCT-116 [5] = test: Growth inhibition of human HCT116 cells after 48 hrs by sulforhodamine B assay; type: functional; settings: HCT-116, 48 h; how it was run: as §2
CCRF-CEM = test: Growth inhibition of human CCRF-CEM cells after 48 hrs by sulforhodamine B assay; type: functional; how it was run: as §2
SF-268 = test: Growth inhibition of human SF268 cells after 48 hrs by sulforhodamine B assay; type: functional; settings: SF-268, 48 h; how it was run: as §3
SW-620 = test: Growth inhibition of human SW620 cells assessed as cell growth at 10 uM after 48 hrs by sulforhodamine B assay; type: functional; settings: SW-620, 48 h, read-out: Activity; how it was run: as §5
MOLT-4 = test: Growth inhibition of human MOLT4 cells after 48 hrs by sulforhodamine B assay; type: functional; settings: MOLT-4, 48 h
How it was run: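 NCI-60 suspension lines in RPMI 1640 with 5% FBS and 2 mM L-glutamine, preincubated 24 h. A five-concentration 10-fold series (0.001–100 µM) was given for 48 h at 37 °C. Settled cells were fixed with 80% TCA (16% final), stained with SRB, and read at 515 nm. GI50 was taken where 100×(T−T0)/(C−T0)=50, with T0 plates fixed at drug addition.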

SK-MEL-2 = test: Growth inhibition of human SK-MEL-2 cells after 48 hrs by sulforhodamine B assay; type: functional; settings: SK-MEL-2, 48 h; how it was run: as §3
CAKI-1 = test: Growth inhibition of human CAKI-1 cells assessed as cell growth at 10 uM after 48 hrs by sulforhodamine B assay; type: functional; settings: CAKI-1, 48 h, read-out: Activity; how it was run: as §4
SK-OV-3 = test: Growth inhibition of human SKOV3 cells after 48 hrs by sulforhodamine B assay; type: functional; settings: SK-OV-3, 48 h
How it was run: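 NCI-60 five-dose screen. Cells were grown in RPMI 1640 with 5% FBS and 2 mM L-glutamine, plated at 5000–40,000 cells/well and incubated 24 h before dosing, with T0 plates TCA-fixed. DMSO stocks were diluted to doses of […] and exposed 48 h at 37 °C, 5% CO2. Cells were fixed with cold TCA (final 10%, 60 min, 4 °C), stained with 0.4% SRB in 1% acetic acid for 10 min, solubilized in 10 mM trizma base and read at 515 nm. GI50 is where 100×(T−T0)/(C−T0)=50.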

| Compound | GI50 (COLO 205) | growth at 10 µM (MDA-MB-231) | GI50 [1] | growth at 10 µM (OVCAR-4) | IC50 [2] | GI50 (HOP-92) | growth at 10 µM (OVCAR-8) | growth at 10 µM (HCT-116 [3]) | GI50 (SF-295) | GI50 (HT-29) | GI50 [4] | growth at 10 µM (DU-145) | growth at 10 µM (T47D) | growth at 10 µM (U-251) | GI50 (HCT-116 [5]) | GI50 (CCRF-CEM) | GI50 (SF-268) | growth at 10 µM (SW-620) | GI50 (MOLT-4) | GI50 (SK-MEL-2) | other results |
| --- | --- | --- | --- | --- | --- | --- | --- | --- | --- | --- | --- | --- | --- | --- | --- | --- | --- | --- | --- | --- | --- |
| CC(C)=CCC/C(C)=C/CC/C(C)=C/CC[C@]1(C)CCc2c3c(c(C)c(C)c2O1)OCN(CCCCCCO)C3 | 2.83 µM | 9.83% | 2.87 µM | 3.51% | 2.1 µM | 1.89 µM | 49.9% | -92.7% | 2.97 µM | 3.04 µM | 3.04 µM | 77% | 8.28% | -75.2% | 2.87 µM | 2.73 µM | 2.81 µM | -29.4% | 2.92 µM | 3.27 µM | growth at 10 µM (RXF 393): 22.4%; growth at 10 µM (CAKI-1): 47%; GI50 (SK-OV-3): 2.57 µM |
| CC(C)=CCC/C(C)=C/CC/C(C)=C/CC[C@]1(C)CCc2c3c(c(C)c(C)c2O1)OCN(CCCCCCCCO)C3 | 2.78 µM | 40.7% | 5.5 µM | 57.9% | 1.4 µM | 2.17 µM | 72.1% | -92.9% | 3.16 µM | 3.26 µM | 2.61 µM | 73.1% | 56.1% | 34% | 2.95 µM | 3.34 µM | 2.78 µM | 10.1% | 3.26 µM | 3.01 µM | growth at 10 µM (RXF 393): -10.7%; growth at 10 µM (CAKI-1): 31.3%; GI50 (SK-OV-3): 2.63 µM |
| CC(C)=CCC/C(C)=C/CC/C(C)=C/CC[C@]1(C)CCc2c3c(cc(C)c2O1)OCN(CCCCO)C3 | 3.05 µM | -48.2% | 16.8 µM | -94.8% | 1.8 µM | 10.1 µM | -13.3% | -96.7% | 18.2 µM | 8.33 µM | 18.5 µM | 2.95% | -7.14% | -90.5% | 16 µM | 14.5 µM | 17.7 µM | -79.7% | 16.2 µM | 18.9 µM | growth at 10 µM (RXF 393): -96.3%; growth at 10 µM (CAKI-1): 34%; GI50 (SK-OV-3): 16.4 µM |
| CC(C)=CCC/C(C)=C/CC/C(C)=C/CC[C@]1(C)CCc2c3c(cc(C)c2O1)OCN(CCCCCO)C3 | 3.39 µM | 46.1% | 5.89 µM | 43.3% | 0.7 µM | 5.42 µM | -18.9% | -89.6% | 6.12 µM | 3.74 µM | 7.26 µM | 37.2% | 59.5% | -19.9% | 5.25 µM | 7.83 µM | 7.13 µM | -83.7% | 5.87 µM | 7.47 µM | growth at 10 µM (CAKI-1): 74.4%; GI50 (SK-OV-3): 6.85 µM |
| CC(C)=CCC/C(C)=C/CC/C(C)=C/CC[C@]1(C)CCc2c3c(cc(C)c2O1)OCN(CCCCCCO)C3 | 0.717 µM | -28.4% | 1.13 µM | -95.5% | 1.3 µM | 1.05 µM | -62.8% | -97.3% | 0.602 µM | 0.72 µM | 0.814 µM | 10.7% | -51.6% | -91.9% | 0.659 µM | 0.866 µM | 1.18 µM | -66.3% | 0.835 µM | 5.66 µM | growth at 10 µM (RXF 393): -95.6%; growth at 10 µM (CAKI-1): -72.8%; GI50 (SK-OV-3): 2.62 µM |
| CC(C)=CCC/C(C)=C/CC/C(C)=C/CC[C@]1(C)CCc2c3c(cc(C)c2O1)OCN(CCCCCCCCO)C3 | 0.886 µM | -69.6% | 3.37 µM | -98.9% | 0.79 µM | 1.84 µM | -51.9% | -100% | 1.02 µM | 0.703 µM | 0.938 µM | -57.7% | -67% | -95.8% | 0.597 µM | 0.865 µM | 4.14 µM | -46% | 0.996 µM | 5.59 µM | growth at 10 µM (RXF 393): -97.1%; growth at 10 µM (CAKI-1): -79.7%; GI50 (SK-OV-3): 2.24 µM |
| CC(C)=CCC/C(C)=C/CC/C(C)=C/CC[C@]1(C)CCc2c3c(c(C)c(C)c2O1)OCN(CCCCO)C3 | 2.09 µM | 37.9% | > 10 µM | 77.5% | 2.2 µM | 2.9 µM | 87.3% | -72.3% | 2.08 µM | 2.87 µM | > 10 µM | 88.8% | 59.1% | 14.8% | 2 µM | 3.45 µM | > 10 µM | -16.1% | 3.46 µM | > 10 µM | growth at 10 µM (RXF 393): 78.2%; growth at 10 µM (CAKI-1): 70.1%; GI50 (SK-OV-3): 5.41 µM |
| CC(C)=CCC/C(C)=C/CC/C(C)=C/CC[C@]1(C)CCc2c3c(cc(C)c2O1)OCN(CCc1ccc(O)cc1)C3 | 0.958 µM | 46.9% | 5.93 µM | 3.53% | 0.91 µM | 4 µM | -74.3% | -58.2% | 6.22 µM | 3.53 µM | 6.29 µM | 42.1% | 6.16% | -32% | 3.88 µM | 1.75 µM | 6.17 µM | -95.2% | 2.42 µM | 7.02 µM | growth at 10 µM (CAKI-1): 70.3%; GI50 (SK-OV-3): 6.2 µM |
